# According to ChEMBL document CHEMBL3877264, “Quinolidene-rhodanine conjugates: Facile synthesis and biological evaluation” (Eur J Med Chem, 2017):
# How the values were obtained:
# [1] = test system: Mycobacterium tuberculosis; assay: Growth inhibition of Mycobacterium bovis BCG ATCC 35743 at dormant stage at 12.5 ug/ml measured after 12 days by nitrate reductase dye based two fold dilution method relative to control; format: functional; conditions: BCG str. ATCC 35743, 288 h, read-out: GI
# [2] = test system: Mycobacterium tuberculosis; assay: Growth inhibition of Mycobacterium tuberculosis H37Ra ATCC 25177 at active stage at 12.5 ug/ml measured after 8 days by XTT dye based two fold dilution method relative to control; format: functional; conditions: H37Ra ATCC 25177, 192 h, read-out: GI
# [3] = test system: Mycobacterium tuberculosis; assay: Growth inhibition of Mycobacterium tuberculosis H37Ra ATCC 25177 at dormant stage at 3.13 ug/ml measured after 12 days by XTT dye based two fold dilution method relative to control; format: functional; conditions: H37Ra ATCC 25177, 288 h, read-out: GI
# How it was run: (§1)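 MTB H37Ra was grown in Dubos medium, then exposed in Mycobacterium pheli minimal medium (pH 6.6) to compounds dissolved in DMSO. The assay ended on day 8 (active) or day 12 (dormant). Viable cells were measured by XTT reduction menadione assay at 470 nm, blank-corrected, relative to vehicle control. Triplicates were expressed as mean ± SD. MIC came from dose-response curves.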
# [4] = Cytotoxicity against […]-differentiated human THP1 cells measured after 48 hrs by MTT assay; format: toxicity, cell-based, THP-1
# How it was run: (§2)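 MTT assay with 48 h compound exposure. THP-1 macrophages made by 24 h PMA treatment. Each concentration tested in triplicate in one experiment. % cytotoxicity = (control−test)/(control−blank)×100, with control = cells + DMSO and blank = medium without cells. IC50 from % survival versus concentration plots.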
# Staphylococcus aureus [5] = assay: Growth inhibition of Staphylococcus aureus NCIM 2010 at 30 ug/ml measured after 12 hrs relative to control; format: functional; conditions: NCIM 2010, 12 h, read-out: GI
# How it was run: (§3)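 Bacteria grown in LB at 37 °C and 180 rpm to OD 1. Compounds added to wells, then 0.1% inoculum of 1 OD culture (620 nm). Growth read as OD at 620 nm after 8 h for gram-negative and after 12 h for gram-positive strains.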
# [6] = test system: Mycobacterium tuberculosis; assay: Growth inhibition of Mycobacterium tuberculosis H37Ra ATCC 25177 at active stage at 50 ug/ml measured after 8 days by XTT dye based two fold dilution method relative to control; format: functional; conditions: H37Ra ATCC 25177, 192 h, read-out: GI; how it was run: as §1
# [7] = test system: Mycobacterium tuberculosis; assay: Growth inhibition of Mycobacterium bovis BCG ATCC 35743 at dormant stage measured after 12 days by nitrate reductase dye based two fold dilution method; format: functional; conditions: BCG str. ATCC 35743, 288 h
# How it was run: (§4)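 M. bovis BCG was grown in Dubos medium and assayed in Mycobacterium pheli minimal medium (pH 6.6), with compounds from DMSO stocks. Incubation lasted 8 days for active and 12 days for dormant cultures. Viability was read by nitrate reductase at 540 nm against cell-free blanks, with vehicle set as 100% growth. Primary screen was at 30, 10 and 3 µg/ml, in triplicate, mean ± SD. MIC was taken from dose-response curves.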
# Staphylococcus aureus [8] = assay: Growth inhibition of Staphylococcus aureus NCIM 2010 at 3 ug/ml measured after 12 hrs relative to control; format: functional; conditions: NCIM 2010, 12 h, read-out: GI; how it was run: as §3
# Bacillus subtilis [9] = assay: Growth inhibition of Bacillus subtilis NCIM 2079 at 10 ug/ml measured after 12 hrs relative to control; format: functional; conditions: NCIM 2079, 12 h, read-out: GI; how it was run: as §3
# [10] = Selectivity index, ratio of GI50 for human PANC1 cells to MIC for Mycobacterium tuberculosis H37Ra ATCC 25177 at dormant stage; format: toxicity, cell-based, PANC-1; conditions: read-out: Selectivity Index
# How it was run: (§5)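 SI is the cell-line GI50 divided by the dormant-stage mycobacterial MIC. […] THP-1 macrophages were PMA-differentiated for 24 h.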
# Bacillus subtilis [11] = assay: Growth inhibition of Bacillus subtilis NCIM 2079 at 30 ug/ml measured after 12 hrs relative to control; format: functional; conditions: NCIM 2079, 12 h, read-out: GI; how it was run: as §3
# [12] = Cytotoxicity against human A549 cells assessed as growth inhibition at 100 ug/ml measured after 48 hrs by MTT assay relative to control; format: toxicity, cell-based; conditions: read-out: GI
# [13] = Selectivity index, ratio of GI50 for human A549 cells to MIC for Mycobacterium tuberculosis H37Ra ATCC 25177 at dormant stage; format: toxicity, cell-based; conditions: read-out: Selectivity Index; how it was run: as §5
# [14] = Cytotoxicity against primary HUVEC assessed as growth inhibition at 100 ug/ml measured after 48 hrs by MTT assay relative to control; format: toxicity, cell-based; conditions: human, read-out: GI
# [15] = test system: Mycobacterium tuberculosis; assay: Growth inhibition of Mycobacterium tuberculosis H37Ra ATCC 25177 at active stage at 0.78 ug/ml measured after 8 days by XTT dye based two fold dilution method relative to control; format: functional; conditions: H37Ra ATCC 25177, 192 h, read-out: GI; how it was run: as §1
# [16] = Selectivity index, ratio of GI50 for human HeLa cells to MIC for Mycobacterium tuberculosis H37Ra ATCC 25177 at dormant stage; format: toxicity, cell-based; conditions: read-out: Selectivity Index; how it was run: as §5
# [17] = Cytotoxicity against […]-differentiated human THP1 cells assessed as growth inhibition at 100 ug/ml measured after 48 hrs by MTT assay relative to control; format: toxicity, cell-based, THP-1; conditions: read-out: GI; how it was run: as §2
# [18] = test system: Mycobacterium tuberculosis; assay: Growth inhibition of Mycobacterium bovis BCG ATCC 35743 at dormant stage at 6.25 ug/ml measured after 12 days by nitrate reductase dye based two fold dilution method relative to control; format: functional; conditions: BCG str. ATCC 35743, 288 h, read-out: GI; how it was run: as §4
# [19] = test system: Mycobacterium tuberculosis; assay: Growth inhibition of Mycobacterium tuberculosis H37Ra ATCC 25177 at active stage at 25 ug/ml measured after 8 days by XTT dye based two fold dilution method relative to control; format: functional; conditions: H37Ra ATCC 25177, 192 h, read-out: GI; how it was run: as §1
# Escherichia coli = assay: Antibacterial activity against Escherichia coli NCIM 2688 measured after 8 hrs; format: functional; conditions: NCIM 2688, 8 h; how it was run: as §3
# [20] = Selectivity index, ratio of GI50 for HUVEC to MIC for Mycobacterium bovis BCG ATCC 35743 at dormant stage; conditions: pooled result: one value given for 6 cell lines, strains, targets or settings; how it was run: as §5
# [21] = test system: Mycobacterium tuberculosis; assay: Growth inhibition of Mycobacterium bovis BCG ATCC 35743 at dormant stage at 0.78 ug/ml measured after 12 days by nitrate reductase dye based two fold dilution method relative to control; format: functional; conditions: BCG str. ATCC 35743, 288 h, read-out: GI; how it was run: as §4
# [22] = test system: Mycobacterium tuberculosis; assay: Growth inhibition of Mycobacterium bovis BCG ATCC 35743 at active stage at 1.56 ug/ml measured after 8 days by nitrate reductase dye based two fold dilution method relative to control; format: functional; conditions: BCG str. ATCC 35743, 192 h, read-out: GI; how it was run: as §4
# [23] = test system: Mycobacterium tuberculosis; assay: Growth inhibition of Mycobacterium bovis BCG ATCC 35743 at active stage at 12.5 ug/ml measured after 8 days by nitrate reductase dye based two fold dilution method relative to control; format: functional; conditions: BCG str. ATCC 35743, 192 h, read-out: GI
# [24] = test system: Mycobacterium tuberculosis; assay: Growth inhibition of Mycobacterium tuberculosis H37Ra ATCC 25177 at dormant stage at 0.78 ug/ml measured after 12 days by XTT dye based two fold dilution method relative to control; format: functional; conditions: H37Ra ATCC 25177, 288 h, read-out: GI; how it was run: as §1
# [25] = Cytotoxicity against human HeLa cells measured after 48 hrs by MTT assay; format: toxicity, cell-based
# [26] = Cytotoxicity against human PANC1 cells assessed as growth inhibition at 100 ug/ml measured after 48 hrs by MTT assay relative to control; format: toxicity, cell-based, PANC-1; conditions: read-out: GI
# [27] = test system: Mycobacterium tuberculosis; assay: Growth inhibition of Mycobacterium bovis BCG ATCC 35743 at dormant stage at 50 ug/ml measured after 12 days by nitrate reductase dye based two fold dilution method relative to control; format: functional; conditions: BCG str. ATCC 35743, 288 h, read-out: GI; how it was run: as §4
# [28] = Cytotoxicity against human A549 cells measured after 48 hrs by MTT assay; format: toxicity, cell-based
# [29] = Cytotoxicity against human THP1 cells measured after 48 hrs by MTT assay; format: toxicity, cell-based, THP-1; how it was run: as §2
compound,measurement,setting,value
Cc1cccc2cc(/C=C3\SC(=S)NC3=O)c(Cl)nc12,inhibition of growth at 12.5 µg/mL,[1],95.4%
same,inhibition of growth at 12.5 µg/mL,[2],76.3%
same,inhibition of growth at 3.13 µg/mL,[3],-0.35%
same,GI50 at 48 h,[4],> 100 µg/mL
same,inhibition of growth at 30 µg/mL,Staphylococcus aureus [5],12.6%
same,inhibition of growth at 50 µg/mL,[6],102%
same,IC50,[7],5.1 µg/mL
same,IC90,[7],9.5 µg/mL
same,inhibition of growth at 3 µg/mL,Staphylococcus aureus [8],-3.27%
same,inhibition of growth at 10 µg/mL,Bacillus subtilis [9],-0.291%
same,selectivity ratio,[10],7.8
same,inhibition of growth at 30 µg/mL,Bacillus subtilis [11],6.66%
same,"inhibition at 48 h, 100 ug/ml",[12],32.9%
same,selectivity ratio,[13],7.8
same,"inhibition at 48 h, 100 ug/ml",[14],14.9%
same,inhibition of growth at 0.78 µg/mL,[15],20.1%
same,selectivity ratio,[16],7.8
same,"inhibition at 48 h, 100 ug/ml",[17],2.58%
same,inhibition of growth at 6.25 µg/mL,[18],62.9%
same,inhibition of growth at 25 µg/mL,[19],105%
same,MIC,Escherichia coli,> 30 µg/mL
same,Selectivity Index,[20],10.4
same,inhibition of growth at 0.78 µg/mL,[21],-16.3%
same,inhibition of growth at 1.56 µg/mL,[22],-33.4%
same,inhibition of growth at 12.5 µg/mL,[23],99.5%
same,inhibition of growth at 0.78 µg/mL,[24],-16.1%
same,GI50 at 48 h,[25],> 100 µg/mL
same,"inhibition at 48 h, 100 ug/ml",[26],30.9%
same,inhibition of growth at 50 µg/mL,[27],100%
same,GI50 at 48 h,[28],> 100 µg/mL
same,GI50 at 48 h,[29],> 100 µg/mL
CCOc1ccc2nc(Cl)c(/C=C3\SC(=S)NC3=O)cc2c1,inhibition of growth at 12.5 µg/mL,[1],101%
same,inhibition of growth at 12.5 µg/mL,[2],101%
same,inhibition of growth at 3.13 µg/mL,[3],71.7%
same,GI50 at 48 h,[4],> 100 µg/mL
same,inhibition of growth at 30 µg/mL,Staphylococcus aureus [5],-29.8%
same,inhibition of growth at 50 µg/mL,[6],100%
same,IC50,[7],1.1 µg/mL
same,IC90,[7],1.9 µg/mL
same,inhibition of growth at 3 µg/mL,Staphylococcus aureus [8],42.7%
same,inhibition of growth at 10 µg/mL,Bacillus subtilis [9],-7.03%
same,selectivity ratio,[10],28.6
same,inhibition of growth at 30 µg/mL,Bacillus subtilis [11],98.5%
same,"inhibition at 48 h, 100 ug/ml",[12],23.9%
same,selectivity ratio,[13],28.6
same,"inhibition at 48 h, 100 ug/ml",[14],33%
same,inhibition of growth at 0.78 µg/mL,[15],-4.44%
same,selectivity ratio,[16],28.6
same,"inhibition at 48 h, 100 ug/ml",[17],35.1%
same,inhibition of growth at 6.25 µg/mL,[18],101%
same,inhibition of growth at 25 µg/mL,[19],106%
same,MIC,Escherichia coli,> 30 µg/mL
same,Selectivity Index,[20],50
same,inhibition of growth at 0.78 µg/mL,[21],-57%
same,inhibition of growth at 1.56 µg/mL,[22],93.4%
same,inhibition of growth at 12.5 µg/mL,[23],98.2%
same,inhibition of growth at 0.78 µg/mL,[24],-39.5%
same,GI50 at 48 h,[25],> 100 µg/mL
same,"inhibition at 48 h, 100 ug/ml",[26],30.1%
same,inhibition of growth at 50 µg/mL,[27],99.6%
same,GI50 at 48 h,[28],> 100 µg/mL
same,GI50 at 48 h,[29],> 100 µg/mL
